Structures are written as SMILES.

Assay type in all cases: biochemical
Experiment [1] addresses T1, ALDH3A1 (Homo sapiens, UniProt P30838).
T1 sequence (P30838 1-453): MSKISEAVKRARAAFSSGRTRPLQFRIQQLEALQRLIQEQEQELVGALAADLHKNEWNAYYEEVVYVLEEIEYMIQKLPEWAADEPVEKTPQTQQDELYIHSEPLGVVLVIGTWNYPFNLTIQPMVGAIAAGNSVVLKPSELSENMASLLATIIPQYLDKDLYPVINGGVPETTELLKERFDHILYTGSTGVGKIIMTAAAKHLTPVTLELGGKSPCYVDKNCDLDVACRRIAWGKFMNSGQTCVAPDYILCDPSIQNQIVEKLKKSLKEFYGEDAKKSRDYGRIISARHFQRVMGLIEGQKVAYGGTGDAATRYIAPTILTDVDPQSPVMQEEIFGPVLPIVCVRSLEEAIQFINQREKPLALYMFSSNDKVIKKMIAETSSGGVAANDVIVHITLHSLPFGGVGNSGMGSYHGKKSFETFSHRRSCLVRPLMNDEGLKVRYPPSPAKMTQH
The experiment can be described thus: ALDH3A1 dehydrogenase assay. As to conditions: read-out: (Dehydrogenase assay) IC50; ALDH3A1, 1 mM benzaldehyde, […] NADP+, pH 7.5.

The target in experiment [2] is T1, ALDH3A1. The experiment can be described thus: ALDH3A1 esterase assay. Particulars: read-out: (Esterase assay) IC50; ALDH3A1, 0.8 mM para-nitrophenylacetate, pH 7.5. In a few lines:
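Reactions used nickel-NTA/Q-sepharose-purified recombinant ALDH3A1 at 180 nM in 25 mM sodium HEPES. Inhibitor was preincubated with enzyme for 2 min, and 0.8 mM para-nitrophenylacetate then started the reaction. para-Nitrophenol formation was read spectrophotometrically at 405 nm (ε 18,000 M−1cm−1).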

The next experiment addresses T2, ALDH1A1 (Homo sapiens, UniProt P00352).
T2 sequence (P00352 1-501): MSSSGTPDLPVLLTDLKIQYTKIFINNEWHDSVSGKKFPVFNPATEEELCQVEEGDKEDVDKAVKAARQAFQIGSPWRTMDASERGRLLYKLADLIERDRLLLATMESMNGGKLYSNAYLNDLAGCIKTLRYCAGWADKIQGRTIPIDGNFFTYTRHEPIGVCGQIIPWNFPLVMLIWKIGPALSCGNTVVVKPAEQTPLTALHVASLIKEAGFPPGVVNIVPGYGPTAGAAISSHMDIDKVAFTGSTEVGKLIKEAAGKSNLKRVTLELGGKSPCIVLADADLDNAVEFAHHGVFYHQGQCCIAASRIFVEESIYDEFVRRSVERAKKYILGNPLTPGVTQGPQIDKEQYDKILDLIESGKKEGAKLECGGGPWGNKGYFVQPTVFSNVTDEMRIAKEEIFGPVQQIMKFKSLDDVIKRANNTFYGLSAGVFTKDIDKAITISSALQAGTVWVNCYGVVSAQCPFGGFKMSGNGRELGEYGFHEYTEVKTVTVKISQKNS
The experiment can be described thus: Isoenzyme selectivity: ALDH1A1 dehydrogenase activity. Particulars: 10 μM concentration, aldehyde oxidation.

The next experiment addresses T3, ALDH2 (Homo sapiens, UniProt P05091).
T3 sequence (P05091 18-517): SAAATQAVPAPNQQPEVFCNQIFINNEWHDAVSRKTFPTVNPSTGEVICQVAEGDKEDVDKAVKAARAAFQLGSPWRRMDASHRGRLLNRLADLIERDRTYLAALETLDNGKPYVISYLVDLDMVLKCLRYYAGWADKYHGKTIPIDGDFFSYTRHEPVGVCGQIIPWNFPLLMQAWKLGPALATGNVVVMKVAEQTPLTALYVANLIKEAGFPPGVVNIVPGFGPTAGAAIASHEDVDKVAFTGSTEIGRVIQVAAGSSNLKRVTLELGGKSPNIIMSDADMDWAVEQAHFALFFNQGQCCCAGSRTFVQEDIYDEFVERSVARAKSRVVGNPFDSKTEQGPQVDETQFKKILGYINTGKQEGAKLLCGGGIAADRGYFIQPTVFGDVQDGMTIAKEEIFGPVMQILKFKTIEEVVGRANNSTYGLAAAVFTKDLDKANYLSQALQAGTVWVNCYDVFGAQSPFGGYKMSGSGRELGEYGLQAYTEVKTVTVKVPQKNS
The experiment can be described thus: Isoenzyme selectivity: ALDH2 dehydrogenase activity. Particulars: 10 μM concentration, aldehyde oxidation.

For `CCSc1nnc2c(n1)OC(C(=O)c1ccc(OC)cc1)Nc1ccccc1-2` (centres unmarked) [CD5], the results for the IC50 on ALDH3A1 [1] and on ALDH3A1 [2] were 1500 nM and 1000 nM, respectively.
Turning to `CC(=O)Nc1ccc(Nc2ccc(S(C)(=O)=O)cc2[N+](=O)[O-])cc1` [CB29], the IC50 at ALDH3A1 [1] amounted to 5000 nM; at ALDH3A1 [2], 500 nM. The “inhibition of ALDH1A1” value against ALDH1A1 is “less than 10%”. Besides, the “inhibition of ALDH2” value against ALDH2 is recorded as “less than 10%”.
`CCOC(=O)CN1C(=O)C(O)(CC(=O)c2ccncc2)c2ccccc21` (centres unmarked) [CD8]: the results for the IC50 on ALDH3A1 [1] and at ALDH3A1 [2] were 6300 nM and 2200 nM, respectively.

A word on the IC50: it is the concentration at which inhibition is half-maximal.

Values taken from publication PMC3103606 (Chemico-biological interactions, 2011).
